pIC50: −log10 of the molar value.
Target: PCSK9/LDLR (Homo sapiens, UniProt Q8NBP7)
Test: Inhibition of recombinant human His-tagged PCSK9 interaction with recombinant LDLR AB domain (unknown origin) measured after 3 hrs by horseradish peroxidase-coupled TMB substrate based spectrophotometry
Format: protein assay
Details: not given
How it was run: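 ELISA plates pre-coated with LDLR-EGF-AB domain. Compounds serially diluted from 10 mM DMSO stocks in reaction buffer, with 7 ng His-tagged human PCSK9 added, 3 h at room temperature with shaking. Binding detected with biotinylated anti-His antibody (1 h), then HRP-streptavidin (20 min), then substrate (15 min); absorbance read at 450/540 nm. IC50 taken from the % inhibition curve.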

PCSK9/LDLR, sequence (Q8NBP7 31-152 limits assumed): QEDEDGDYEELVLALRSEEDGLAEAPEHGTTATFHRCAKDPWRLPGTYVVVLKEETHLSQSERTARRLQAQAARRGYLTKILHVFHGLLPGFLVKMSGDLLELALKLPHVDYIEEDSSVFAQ
PCSK9/LDLR, sequence (Q8NBP7 153-692 limits assumed): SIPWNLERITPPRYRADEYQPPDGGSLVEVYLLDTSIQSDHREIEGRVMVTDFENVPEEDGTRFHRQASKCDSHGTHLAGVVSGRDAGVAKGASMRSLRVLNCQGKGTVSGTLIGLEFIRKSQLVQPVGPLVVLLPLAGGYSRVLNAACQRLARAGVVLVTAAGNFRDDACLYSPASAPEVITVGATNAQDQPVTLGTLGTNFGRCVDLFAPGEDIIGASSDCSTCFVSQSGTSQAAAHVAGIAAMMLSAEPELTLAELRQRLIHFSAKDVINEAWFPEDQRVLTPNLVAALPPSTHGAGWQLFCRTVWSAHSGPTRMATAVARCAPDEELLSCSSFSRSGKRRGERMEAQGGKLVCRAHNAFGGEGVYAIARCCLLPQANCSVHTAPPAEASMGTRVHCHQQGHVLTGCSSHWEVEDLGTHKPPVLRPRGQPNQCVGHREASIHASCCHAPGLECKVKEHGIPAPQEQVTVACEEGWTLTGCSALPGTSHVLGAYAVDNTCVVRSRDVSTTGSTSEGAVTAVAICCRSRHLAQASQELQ
PCSK9/LDLR, sequence (P01130 22-860 partner limits assumed): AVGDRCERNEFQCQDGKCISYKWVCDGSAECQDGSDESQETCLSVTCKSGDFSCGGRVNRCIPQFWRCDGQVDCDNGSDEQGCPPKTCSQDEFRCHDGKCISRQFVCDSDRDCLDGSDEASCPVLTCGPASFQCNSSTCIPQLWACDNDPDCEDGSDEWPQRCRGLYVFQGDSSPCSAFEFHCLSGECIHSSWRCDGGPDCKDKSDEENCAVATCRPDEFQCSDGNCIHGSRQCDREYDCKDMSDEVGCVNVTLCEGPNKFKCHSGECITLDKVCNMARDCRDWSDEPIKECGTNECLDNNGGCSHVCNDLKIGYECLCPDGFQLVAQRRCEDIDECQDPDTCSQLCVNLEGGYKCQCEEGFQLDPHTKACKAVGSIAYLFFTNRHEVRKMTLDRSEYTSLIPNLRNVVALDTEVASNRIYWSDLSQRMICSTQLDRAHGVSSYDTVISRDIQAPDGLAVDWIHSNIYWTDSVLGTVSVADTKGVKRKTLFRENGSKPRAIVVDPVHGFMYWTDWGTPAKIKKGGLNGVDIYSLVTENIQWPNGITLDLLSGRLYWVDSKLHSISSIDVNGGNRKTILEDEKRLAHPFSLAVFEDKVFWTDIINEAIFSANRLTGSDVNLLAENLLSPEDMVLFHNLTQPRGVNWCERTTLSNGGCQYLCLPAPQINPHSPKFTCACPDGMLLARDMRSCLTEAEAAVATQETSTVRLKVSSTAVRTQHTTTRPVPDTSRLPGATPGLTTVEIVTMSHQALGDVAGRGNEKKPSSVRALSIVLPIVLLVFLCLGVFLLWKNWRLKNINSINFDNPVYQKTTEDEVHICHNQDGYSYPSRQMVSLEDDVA

SMILES	pIC50
Cc1cn(-c2cc(NC(=O)c3ccc(C)c(Nc4nccc(-c5ccccc5)n4)c3)cc(N3CCNCC3)c2)cn1	6.31
Cc1ccc(C(=O)Nc2cc(N3CCN(C)CC3)cc(-n3cnc(C)c3)c2)cc1	4.58
Cc1cn(-c2cc(CCC(=O)O)cc(NC(=O)c3ccc(C)c(Nc4nccc(-c5ccccc5)n4)c3)c2)cn1	5.03
Cc1cn(-c2cc(CN3CCCC[C@H]3C(N)=O)cc(NC(=O)c3ccc(C)c(Nc4nccc(-c5ccc(F)cc5)n4)c3)c2)cn1	5.59
Cc1cn(-c2cc(CN3CCCC[C@H]3C(=O)O)cc(NC(=O)c3ccc(C)c(Nc4nccc(-c5ccc(F)cc5)n4)c3)c2)cn1	4.85

Target: Mast/stem cell growth factor receptor Kit (Homo sapiens, UniProt P10721)
Test: Inhibition of recombinant human N-terminal GST-tagged c-Kit (544 to end residues) expressed in baculovirus infected Sf21 insect cells using FAM-labelled P22 peptide as substrate preincubated for 10 mins followed by substrate addition and measured after 1 hr in presence of ATP by fluorescence assay
Details: not given

SMILES	pIC50
Cc1cn(-c2cc(NC(=O)c3ccc(C)c(Nc4nccc(-c5ccccc5)n4)c3)cc(N3CCNCC3)c2)cn1	5.83
Cc1ccc(C(=O)Nc2cc(N3CCN(C)CC3)cc(-n3cnc(C)c3)c2)cc1	< 5.00
Cc1cn(-c2cc(CCC(=O)O)cc(NC(=O)c3ccc(C)c(Nc4nccc(-c5ccccc5)n4)c3)c2)cn1	6.46
Cc1cn(-c2cc(CN3CCCC[C@H]3C(N)=O)cc(NC(=O)c3ccc(C)c(Nc4nccc(-c5ccc(F)cc5)n4)c3)c2)cn1	5.01
Cc1cn(-c2cc(CN3CCCC[C@H]3C(=O)O)cc(NC(=O)c3ccc(C)c(Nc4nccc(-c5ccc(F)cc5)n4)c3)c2)cn1	< 5.00

Target: Tyrosine-protein kinase ABL1 (Homo sapiens, UniProt P00519)
Sequence (P00519 whole entry, the tested form may be a part): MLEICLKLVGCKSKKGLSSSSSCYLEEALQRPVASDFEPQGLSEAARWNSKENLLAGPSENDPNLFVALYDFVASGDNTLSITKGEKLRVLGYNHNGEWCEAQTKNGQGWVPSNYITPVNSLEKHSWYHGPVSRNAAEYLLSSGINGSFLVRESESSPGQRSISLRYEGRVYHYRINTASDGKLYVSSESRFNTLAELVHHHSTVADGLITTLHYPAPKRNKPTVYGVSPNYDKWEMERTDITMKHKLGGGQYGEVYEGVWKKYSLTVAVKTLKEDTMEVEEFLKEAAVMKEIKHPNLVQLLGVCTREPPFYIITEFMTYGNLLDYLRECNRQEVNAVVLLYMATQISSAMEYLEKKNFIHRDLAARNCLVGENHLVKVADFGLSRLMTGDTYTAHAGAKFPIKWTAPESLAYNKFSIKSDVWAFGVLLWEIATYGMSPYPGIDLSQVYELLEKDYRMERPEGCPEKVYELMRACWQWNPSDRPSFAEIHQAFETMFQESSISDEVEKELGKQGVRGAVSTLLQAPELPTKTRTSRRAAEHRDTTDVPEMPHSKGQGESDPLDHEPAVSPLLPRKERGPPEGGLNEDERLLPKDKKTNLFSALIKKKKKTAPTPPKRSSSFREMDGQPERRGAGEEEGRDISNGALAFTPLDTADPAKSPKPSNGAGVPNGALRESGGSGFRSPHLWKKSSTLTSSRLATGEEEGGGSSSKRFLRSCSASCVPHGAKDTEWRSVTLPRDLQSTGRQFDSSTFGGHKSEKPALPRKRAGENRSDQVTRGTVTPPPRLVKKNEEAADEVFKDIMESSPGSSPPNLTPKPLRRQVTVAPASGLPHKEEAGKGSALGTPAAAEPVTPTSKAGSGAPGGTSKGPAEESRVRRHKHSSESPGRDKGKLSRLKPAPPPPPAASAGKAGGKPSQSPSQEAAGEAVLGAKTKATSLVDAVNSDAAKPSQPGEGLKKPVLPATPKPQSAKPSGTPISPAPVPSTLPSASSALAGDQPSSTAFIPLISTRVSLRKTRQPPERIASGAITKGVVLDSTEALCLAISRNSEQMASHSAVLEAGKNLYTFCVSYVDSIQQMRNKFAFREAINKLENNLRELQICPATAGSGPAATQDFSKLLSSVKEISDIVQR
Test: (§1) Inhibition of recombinant human N-terminal His-tagged Abl (2 to 1130 residues) expressed in baculovirus expression system using FAM-labelled P2 peptide as substrate preincubated for 10 mins followed by substrate addition and measured after 1 hr in presence of ATP by fluorescence assay
Details: not given

SMILES	pIC50
Cc1ccc(C(=O)Nc2cc(N3CCN(C)CC3)cc(-n3cnc(C)c3)c2)cc1	< 5.00
Cc1cn(-c2cc(CCC(=O)O)cc(NC(=O)c3ccc(C)c(Nc4nccc(-c5ccccc5)n4)c3)c2)cn1	< 5.00
Cc1cn(-c2cc(CN3CCCC[C@H]3C(N)=O)cc(NC(=O)c3ccc(C)c(Nc4nccc(-c5ccc(F)cc5)n4)c3)c2)cn1	< 5.00
Cc1cn(-c2cc(CN3CCCC[C@H]3C(=O)O)cc(NC(=O)c3ccc(C)c(Nc4nccc(-c5ccc(F)cc5)n4)c3)c2)cn1	< 5.00

Target: Platelet-derived growth factor receptor beta (Homo sapiens, UniProt P09619)
Sequence (P09619 whole entry, the tested form may be a part): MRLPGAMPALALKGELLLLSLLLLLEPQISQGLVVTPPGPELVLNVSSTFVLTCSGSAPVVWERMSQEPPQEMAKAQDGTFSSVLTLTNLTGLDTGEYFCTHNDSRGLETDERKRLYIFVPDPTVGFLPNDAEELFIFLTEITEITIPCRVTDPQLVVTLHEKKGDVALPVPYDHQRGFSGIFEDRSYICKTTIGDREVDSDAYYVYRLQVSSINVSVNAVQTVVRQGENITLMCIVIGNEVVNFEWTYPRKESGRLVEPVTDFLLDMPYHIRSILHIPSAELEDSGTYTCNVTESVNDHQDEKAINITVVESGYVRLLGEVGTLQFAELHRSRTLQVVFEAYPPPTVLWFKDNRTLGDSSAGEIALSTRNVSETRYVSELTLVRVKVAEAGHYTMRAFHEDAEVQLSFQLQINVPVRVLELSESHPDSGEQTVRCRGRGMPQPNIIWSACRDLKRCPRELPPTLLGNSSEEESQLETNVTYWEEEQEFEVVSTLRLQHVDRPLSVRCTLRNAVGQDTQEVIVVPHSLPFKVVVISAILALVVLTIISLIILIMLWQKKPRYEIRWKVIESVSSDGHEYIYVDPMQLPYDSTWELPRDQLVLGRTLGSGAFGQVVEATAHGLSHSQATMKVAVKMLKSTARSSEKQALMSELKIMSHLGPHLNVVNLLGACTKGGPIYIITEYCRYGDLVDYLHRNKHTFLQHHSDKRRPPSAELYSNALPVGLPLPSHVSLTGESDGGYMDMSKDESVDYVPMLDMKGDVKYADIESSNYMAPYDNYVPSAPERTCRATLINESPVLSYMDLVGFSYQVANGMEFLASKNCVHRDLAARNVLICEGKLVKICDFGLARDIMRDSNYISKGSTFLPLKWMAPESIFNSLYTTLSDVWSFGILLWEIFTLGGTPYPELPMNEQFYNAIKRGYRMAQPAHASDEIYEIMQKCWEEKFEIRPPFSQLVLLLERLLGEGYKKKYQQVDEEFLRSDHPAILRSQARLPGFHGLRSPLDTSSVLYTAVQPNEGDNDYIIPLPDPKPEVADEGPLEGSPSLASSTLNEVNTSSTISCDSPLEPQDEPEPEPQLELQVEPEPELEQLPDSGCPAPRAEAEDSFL
Test: as §1, with “GST-tagged PDGFRbeta cytoplasmic domain (557” for “His-tagged Abl (2”, “1106” for “1130”, “P22” for “P2”
Details: not given

SMILES	pIC50
Cc1cn(-c2cc(NC(=O)c3ccc(C)c(Nc4nccc(-c5ccccc5)n4)c3)cc(N3CCNCC3)c2)cn1	5.82
Cc1ccc(C(=O)Nc2cc(N3CCN(C)CC3)cc(-n3cnc(C)c3)c2)cc1	< 5.00
Cc1cn(-c2cc(CCC(=O)O)cc(NC(=O)c3ccc(C)c(Nc4nccc(-c5ccccc5)n4)c3)c2)cn1	< 5.00
Cc1cn(-c2cc(CN3CCCC[C@H]3C(N)=O)cc(NC(=O)c3ccc(C)c(Nc4nccc(-c5ccc(F)cc5)n4)c3)c2)cn1	< 5.00
Cc1cn(-c2cc(CN3CCCC[C@H]3C(=O)O)cc(NC(=O)c3ccc(C)c(Nc4nccc(-c5ccc(F)cc5)n4)c3)c2)cn1	< 5.00

Target: Proto-oncogene tyrosine-protein kinase Src (Homo sapiens, UniProt P12931)
Sequence (P12931 2-536 limits assumed): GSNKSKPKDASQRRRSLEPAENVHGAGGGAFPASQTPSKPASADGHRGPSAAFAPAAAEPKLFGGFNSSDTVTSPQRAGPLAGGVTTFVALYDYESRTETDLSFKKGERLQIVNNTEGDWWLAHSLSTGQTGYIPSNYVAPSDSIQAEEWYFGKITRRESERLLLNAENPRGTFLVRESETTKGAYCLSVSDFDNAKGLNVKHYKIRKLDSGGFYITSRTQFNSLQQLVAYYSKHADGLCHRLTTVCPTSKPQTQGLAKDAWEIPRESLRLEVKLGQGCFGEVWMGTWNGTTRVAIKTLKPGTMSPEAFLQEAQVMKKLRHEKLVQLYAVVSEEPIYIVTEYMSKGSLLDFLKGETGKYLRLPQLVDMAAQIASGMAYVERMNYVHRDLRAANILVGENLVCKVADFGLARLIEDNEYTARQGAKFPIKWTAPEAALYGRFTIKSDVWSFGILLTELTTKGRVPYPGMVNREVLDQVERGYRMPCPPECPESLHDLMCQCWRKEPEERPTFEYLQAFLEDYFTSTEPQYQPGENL
Test: Inhibition of recombinant human full-length N-terminal GST-tagged SRC (1 to 536 residues) expressed in baculovirus expression system using FAM-labelled P4 peptide as substrate preincubated for 10 mins followed by substrate addition and measured after 1 hr in presence of ATP by fluorescence assay
Details: not given

SMILES	pIC50
Cc1cn(-c2cc(NC(=O)c3ccc(C)c(Nc4nccc(-c5ccccc5)n4)c3)cc(N3CCNCC3)c2)cn1	5.36
Cc1ccc(C(=O)Nc2cc(N3CCN(C)CC3)cc(-n3cnc(C)c3)c2)cc1	< 5.00
Cc1cn(-c2cc(CCC(=O)O)cc(NC(=O)c3ccc(C)c(Nc4nccc(-c5ccccc5)n4)c3)c2)cn1	< 5.00
Cc1cn(-c2cc(CN3CCCC[C@H]3C(N)=O)cc(NC(=O)c3ccc(C)c(Nc4nccc(-c5ccc(F)cc5)n4)c3)c2)cn1	< 5.00
Cc1cn(-c2cc(CN3CCCC[C@H]3C(=O)O)cc(NC(=O)c3ccc(C)c(Nc4nccc(-c5ccc(F)cc5)n4)c3)c2)cn1	< 5.00

Test system: not listed separately
Test: Clearance in CD1 mouse at 0.4 mg/kg, iv administered as cassette dose measured upto 24 hrs by LC-MS/MS analysis
Format: ADME, organism-based
Details: in vivo
How it was run: (§2)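 Male CD1 mice (second cassette 28–29 g, 7–8 weeks) given one IV 5-in-1 cassette at 0.4 mg/kg per compound in 5% DMAC/5% Solutol HS15/90% saline. Blood (~20 µL) into K2EDTA from the facial vein at 0.083–24 h, terminal bleed by cardiac puncture under isoflurane. Blood diluted with deionised water, stored at −80 °C, analysed by positive-ESI mass spectrometry.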

SMILES	clearance [mL/min/kg]
Cc1cn(-c2cc(NC(=O)c3ccc(C)c(Nc4nccc(-c5ccccc5)n4)c3)cc(N3CCNCC3)c2)cn1	52.5

Test system: not listed separately
Test: Volume of distribution at steady state in CD1 mouse at 0.4 mg/kg, iv administered as cassette dose measured upto 24 hrs by LC-MS/MS analysis
Format: ADME, organism-based
Details: in vivo, read-out: Vdss
How it was run: as §2

SMILES	Vd [L/kg]
Cc1cn(-c2cc(NC(=O)c3ccc(C)c(Nc4nccc(-c5ccccc5)n4)c3)cc(N3CCNCC3)c2)cn1	3.74

Test system: not listed separately
Test: Terminal half life in CD1 mouse at 0.4 mg/kg, iv administered as cassette dose measured upto 24 hrs by LC-MS/MS analysis
Format: ADME, organism-based
Details: in vivo, read-out: beta t1/2 (converted)
How it was run: as §2

SMILES	half-life [h]
Cc1cn(-c2cc(NC(=O)c3ccc(C)c(Nc4nccc(-c5ccccc5)n4)c3)cc(N3CCNCC3)c2)cn1	1.64

Test system: not listed separately
Test: AUClast in CD1 mouse at 0.4 mg/kg, iv administered as cassette dose measured upto 24 hrs by LC-MS/MS analysis
Format: ADME, organism-based
Design: time < 24 hr, dose 0.4 mg/kg, route intravenous
Details: in vivo
How it was run: as §2

SMILES	AUC(0-t) at 24 h [ng·h/mL]
Cc1cn(-c2cc(NC(=O)c3ccc(C)c(Nc4nccc(-c5ccccc5)n4)c3)cc(N3CCNCC3)c2)cn1	116

Test system: not listed separately
Test: AUCinfinity in CD1 mouse at 0.4 mg/kg, iv administered as cassette dose measured upto 24 hrs by LC-MS/MS analysis
Format: ADME, organism-based
Design: dose 0.4 mg/kg, route intravenous, time infinity
Details: in vivo
How it was run: as §2

SMILES	AUC(0-inf) [ng·h/mL]
Cc1cn(-c2cc(NC(=O)c3ccc(C)c(Nc4nccc(-c5ccccc5)n4)c3)cc(N3CCNCC3)c2)cn1	127

Test system: not listed separately
Test: Mean residence time (0 to infinity) in CD1 mouse at 0.4 mg/kg, iv administered as cassette dose measured upto 24 hrs by LC-MS analysis
Format: ADME, organism-based
Details: in vivo
How it was run: as §2

SMILES	MRT inf [h]
Cc1cn(-c2cc(NC(=O)c3ccc(C)c(Nc4nccc(-c5ccccc5)n4)c3)cc(N3CCNCC3)c2)cn1	1.19

— ChEMBL document CHEMBL4627281, “A small molecule inhibitor of PCSK9 that antagonizes LDL receptor binding via interaction with a cryptic PCSK9 binding groove” (Bioorg Med Chem, 2020)
